# pIC50: −log10 of the molar value. Calls of active or inactive are those of the source. No cut-off for these calls is given here. Where a SMILES comes first, the peptide text is derived from it. [ ]: non-standard residue; d: D form. The star is where a group is joined. Orotyl(5-F) = O=C(c1[nH]c(=O)[nH]c(=O)c1F)*; Dap = NC[C@H](N)C(=O)O
# Experiments:
# [1] = biological target: T1, Beta-secretase 1 (Homo sapiens, UniProt P56817); test: Inhibition of human recombinant BACE1 using 7-methoxycoumarin-4-yl)acetyl-Ser-Glu-Val-Asn-Leu*Asp-Ala- Glu-Phe-Arg-Lys(2,4-dinitrophenyl)-Arg-Arg-NH2 as substrate at 2 uM by FRET assay
# T1 sequence (P56817 whole entry, the tested form may be a part): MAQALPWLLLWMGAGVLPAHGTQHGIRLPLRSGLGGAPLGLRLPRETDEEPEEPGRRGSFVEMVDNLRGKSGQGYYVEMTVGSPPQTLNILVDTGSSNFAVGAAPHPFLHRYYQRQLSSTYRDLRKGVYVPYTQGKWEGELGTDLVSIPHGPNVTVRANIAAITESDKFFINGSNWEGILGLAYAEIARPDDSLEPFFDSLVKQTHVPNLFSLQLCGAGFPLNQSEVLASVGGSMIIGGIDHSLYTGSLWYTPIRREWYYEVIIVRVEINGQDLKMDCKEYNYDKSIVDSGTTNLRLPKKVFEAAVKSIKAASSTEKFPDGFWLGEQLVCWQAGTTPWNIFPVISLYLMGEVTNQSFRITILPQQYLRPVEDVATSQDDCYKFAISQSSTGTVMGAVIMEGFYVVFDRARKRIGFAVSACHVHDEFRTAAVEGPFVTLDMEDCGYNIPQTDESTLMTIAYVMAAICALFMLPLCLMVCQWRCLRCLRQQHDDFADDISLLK
# How it was run: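 Recombinant human BACE1 incubated with FRET substrate and 2.0 μM compound in incubation buffer for 1 h. The N-terminal substrate cleavage fragment was measured by RP-HPLC with fluorescence detection.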
# [2] = biological target: T1, Beta-secretase 1; test: Inhibition of human recombinant BACE1 using 7-methoxycoumarin-4-yl)acetyl-Ser-Glu-Val-Asn-Leu*Asp-Ala- Glu-Phe-Arg-Lys(2,4-dinitrophenyl)-Arg-Arg-NH2 as substrate by FRET assay
# How it was run: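 Recombinant human BACE1 and FRET substrate incubated 1 h in incubation buffer with compound at 2.0 or 0.2 μM. The N-terminal cleavage fragment was analysed by reverse-phase HPLC with fluorescence detection.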
# [3] = biological target: T1, Beta-secretase 1; test: Inhibition of human recombinant BACE1 using 7-methoxycoumarin-4-yl)acetyl-Ser-Glu-Val-Asn-Leu*Asp-Ala- Glu-Phe-Arg-Lys(2,4-dinitrophenyl)-Arg-Arg-NH2 as substrate at 0.2 uM by FRET assay
# How it was run: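 Recombinant human BACE1 incubated with FRET substrate and 0.2 μM compound in incubation buffer for 1 h. The N-terminal cleavage fragment of the substrate was quantified by RP-HPLC with fluorescence detection.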
# [4] = biological target: T1, Beta-secretase 1; test: Activity of human recombinant BACE1 after 24 hrs
# How it was run: (§1)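 Peptides incubated with recombinant human BACE1 for 1 or 24 h in buffer, at the same BACE1 and peptide concentrations as the inhibition assay. The buffer was analysed by HPLC for the product of cleavage at the P1–P1′ amide bond.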
# [5] = biological target: T1, Beta-secretase 1; test: Activity of human recombinant BACE1 after 1 hr; how it was run: as §1
Structure (SMILES),inhibition [1] [%],pIC50 [2],inhibition [3] [%],Activity [4],Activity [5]
CC(C)[C@H](NC(=O)[C@@H](N)CNC(=O)c1[nH]c(=O)[nH]c(=O)c1F)C(=O)N[C@@H](CC(N)=O)C(=O)N[C@@H](Cc1ccccc1)C(=O)O (H-[Dap](Orotyl(5-F))VNF-OH),< 5,–,–,–,–
CC(C)C[C@H](NC(=O)[C@@H](NC(=O)[C@@H](N)CCC(=O)O)C(C)C)C(=O)N[C@@H](Cc1ccccc1)C(=O)N[C@@H](CN)C(=O)N[C@@H](C)C(=O)N[C@@H](CCC(=O)O)C(=O)N[C@@H](Cc1ccccc1)C(=O)O,7,–,–,–,–
CC(C)C[C@H](NC(=O)[C@@H](NC(=O)[C@@H](N)CCC(=O)O)C(C)C)C(=O)N[C@@H](Cc1ccccc1)C(=O)N[C@@H](CS)C(=O)N[C@@H](C)C(=O)N[C@@H](CCC(=O)O)C(=O)N[C@@H](Cc1ccccc1)C(=O)O,< 5,–,–,–,–
CC(C)C[C@H](NC(=O)[C@@H](NC(=O)[C@@H](N)CCC(=O)O)C(C)C)C(=O)N[C@@H](Cc1ccccc1)C(=O)O (H-EVLF-OH),8,–,–,–,–
CC(C)[C@H](NC(=O)[C@@H](N)CNC(=O)c1[nH]c(=O)[nH]c(=O)c1F)C(=O)N[C@@H](CC(N)=O)C(=O)N[C@@H](Cc1ccccc1)C(=O)N[C@@H](CC(N)=O)C(=O)O (H-[Dap](Orotyl(5-F))VNFN-OH),< 5,–,–,–,–
CC(C)C[C@H](NC(=O)[C@@H](NC(=O)[C@@H](N)CNC(=O)c1[nH]c(=O)[nH]c(=O)c1F)C(C)C)C(=O)N[C@@H](Cc1ccccc1)C(=O)N[C@H](C)C(=O)O,93,6.77,53,–,–
CC(C)[C@H](NC(=O)[C@@H](N)CNC(=O)c1[nH]c(=O)[nH]c(=O)c1F)C(=O)N[C@@H](CC1CCCCC1)C(=O)N[C@@H](Cc1ccccc1)C(=O)N[C@H](CC(N)=O)C(=O)O,92,6.85,58,–,–
CC(C)C[C@H](NC(=O)[C@@H](NC(=O)[C@@H](N)CCC(=O)O)C(C)C)C(=O)N[C@@H](Cc1ccccc1)C(=O)N[C@H](CC(N)=O)C(=O)O,29,–,–,–,–
CC(C)[C@H](NC(=O)[C@@H](N)CCC(=O)O)C(=O)N[C@@H](CCCCN)C(=O)N[C@@H](Cc1ccccc1)C(=O)O (H-EVKF-OH),10,–,–,–,–
CC(C)C[C@H](NC(=O)[C@@H](NC(=O)[C@@H](N)CCC(=O)O)C(C)C)C(=O)N[C@@H](Cc1ccccc1)C(=O)N[C@H](CN)C(=O)N[C@@H](C)C(=O)N[C@@H](CCC(=O)O)C(=O)N[C@@H](Cc1ccccc1)C(=O)O,15,–,–,–,–
CC(C)[C@H](NC(=O)[C@@H](N)CCC(=O)O)C(=O)N[C@@H](CC(N)=O)C(=O)N[C@@H](Cc1ccccc1)C(=O)O (H-EVNF-OH),< 5,–,–,–,–
CC(C)C[C@H](NC(=O)[C@@H](NC(=O)[C@@H](N)CNC(=O)c1[nH]c(=O)[nH]c(=O)c1F)C(C)C)C(=O)N[C@@H](Cc1ccccc1)C(=O)N[C@@H](CC(N)=O)C(=O)O,89,6.76,56,inactive,inactive
CC(C)[C@H](NC(=O)[C@@H](N)CNC(=O)c1[nH]c(=O)[nH]c(=O)c1F)C(=O)N[C@@H](CC1CCCCC1)C(=O)N[C@@H](Cc1ccccc1)C(=O)N[C@H](CO)C(=O)O,92,6.79,54,–,–
CC(C)C[C@H](NC(=O)[C@@H](NC(=O)[C@@H](N)CNC(=O)c1[nH]c(=O)[nH]c(=O)c1F)C(C)C)C(=O)N[C@@H](Cc1ccccc1)C(=O)N[C@@H](CO)C(=O)O,85,6.58,48,inactive,inactive
CC(C)C[C@H](NC(=O)[C@@H](NC(=O)[C@@H](N)CNC(=O)c1[nH]c(=O)[nH]c(=O)c1F)C(C)C)C(=O)N[C@@H](Cc1ccccc1)C(=O)O (H-[Dap](Orotyl(5-F))VLF-OH),90,6.74,54,Active,Active
CC(C)C[C@H](NC(=O)[C@@H](NC(=O)[C@@H](N)CNC(=O)c1[nH]c(=O)[nH]c(=O)c1F)C(C)C)C(=O)N[C@@H](Cc1ccccc1)C(=O)N[C@H](CO)C(=O)O,94,6.86,57,inactive,inactive
CC(C)C[C@H](NC(=O)[C@@H](NC(=O)[C@@H](N)CNC(=O)c1[nH]c(=O)[nH]c(=O)c1F)C(C)C)C(=O)N[C@@H](Cc1ccccc1)C(=O)N[C@@H](C(=O)O)C(C)C,94,7.09,69,–,–
CC(C)C[C@H](NC(=O)[C@@H](NC(=O)[C@@H](N)CCC(=O)O)C(C)C)C(=O)N[C@@H](Cc1ccccc1)C(=O)N[C@H](CO)C(=O)O,23,–,–,–,–
CC(C)C[C@H](NC(=O)[C@@H](NC(=O)[C@@H](N)CNC(=O)c1[nH]c(=O)[nH]c(=O)c1F)C(C)C)C(=O)N[C@@H](Cc1ccccc1)C(=O)N[C@H](CC(N)=O)C(=O)O,95,7.07,65,inactive,inactive
CC(C)C[C@H](NC(=O)[C@@H](NC(=O)[C@@H](N)CNC(=O)c1[nH]c(=O)[nH]c(=O)c1F)C(C)C)C(=O)N[C@@H](Cc1ccccc1)[C@@H](O)C(=O)Nc1cccc(C(=O)O)c1,–,7.59,–,–,–
CC(C)C[C@H](NC(=O)[C@@H](NC(=O)[C@@H](N)CCC(=O)O)C(C)C)C(=O)N[C@@H](Cc1ccccc1)C(=O)N[C@@H](CO)C(=O)N[C@@H](C)C(=O)N[C@@H](CCC(=O)O)C(=O)N[C@@H](Cc1ccccc1)C(=O)O,6,–,–,–,–
CC(C)C[C@H](NC(=O)[C@@H](NC(=O)[C@@H](N)CCC(=O)O)C(C)C)C(=O)N[C@@H](Cc1ccccc1)C(=O)N[C@H](CS)C(=O)N[C@@H](C)C(=O)N[C@@H](CCC(=O)O)C(=O)N[C@@H](Cc1ccccc1)C(=O)O,28,–,–,–,–
CC(C)C[C@H](NC(=O)[C@@H](NC(=O)[C@@H](N)CCC(=O)O)C(C)C)C(=O)N[C@@H](Cc1ccccc1)C(=O)N[C@H](CO)C(=O)N[C@@H](C)C(=O)N[C@@H](CCC(=O)O)C(=O)N[C@@H](Cc1ccccc1)C(=O)O,28,–,–,–,–

# Source: ChEMBL document CHEMBL2046405, “BACE1 Inhibitor Peptides: Can an Infinitely Small k cat Value Turn the Substrate of an Enzyme into Its Inhibitor?” (ACS Med Chem Lett, 2012)
